Drawing on ChEMBL document CHEMBL1140069, “In vitro antifungal activity of polyfunctionalized 2-(hetero)arylquinolines prepared through imino Diels-Alder reactions” (2008), this text covers MIC for 3 compounds.

Values after ≈ are worked out from the molar mass of the structure shown.

Common to all, as to assay type: functional
Assay [1] relates to Aspergillus flavus. In words: Antifungal activity against Aspergillus flavus ATCC 9170 after 48 hrs by broth microdilution technique. Conditions: ATCC 9170, 48 h. In short, it runs like this: (§1)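 CLSI broth microdilution: M-27 A2 for yeasts and M-38 A for filamentous fungi. Medium is RPMI-1640 buffered to pH 7.0 with MOPS. Compound is diluted twofold from 250 to 0.98, final DMSO ≤2%. Inoculum is 1–5 × 10³ CFU/mL. Plates are incubated at 35 °C in a moist, dark chamber and read visually at 48 h. MIC100 is the lowest concentration giving total growth inhibition versus drug-free control.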

Assay [2] deals with Aspergillus niger. In words: Antifungal activity against Aspergillus niger ATCC 9029 after 48 hrs by broth microdilution technique. Conditions: ATCC 9029, 48 h. Put shortly:
as §1
Background: Dilution methods test growth across graded concentrations, often in twofold steps.

For assay [3], the system named is Nannizzia gypsea. As to the kind of experiment: Antifungal activity against Microsporum gypseum C115 after 48 hrs by broth microdilution technique. In short, it runs like this: as §1
The subject of assay [4] is Trichophyton rubrum. As to the kind of experiment: Antifungal activity against Trichophyton rubrum C110 after 48 hrs by broth microdilution technique. Put shortly:
as §1

The test system of assay [5] is Trichophyton mentagrophytes. As to the kind of experiment: Antifungal activity against Trichophyton mentagrophytes ATCC 9972 after 48 hrs by broth microdilution technique. Conditions: ATCC 9972, 48 h. Put shortly:
as §1

The test system of assay [6] is Trichophyton rubrum. As to the kind of experiment: Antifungal activity against Trichophyton rubrum C133 isolate. Conditions: read-out: MIC100.
The subject of assay [7] is Trichophyton rubrum. As to the kind of experiment: Antifungal activity against Trichophyton rubrum C135 isolate. Conditions: read-out: MIC100.
The test system of assay [8] is Trichophyton rubrum. As to the kind of experiment: Antifungal activity against Trichophyton rubrum C136 isolate. The following applies: read-out: MIC100.
The test system of assay [9] is Trichophyton rubrum. In words: Antifungal activity against Trichophyton rubrum C137 isolate. The following applies: read-out: MIC100.
Assay [10] has as its system Trichophyton mentagrophytes. As to the kind of experiment: Antifungal activity against Trichophyton mentagrophytes C131 isolate. The following applies: read-out: MIC100.
In assay [11] the test system is Trichophyton mentagrophytes. As to the kind of experiment: Antifungal activity against Trichophyton mentagrophytes C132 isolate. The following applies: read-out: MIC100.
In assay [12] the test system is Trichophyton mentagrophytes. In words: Antifungal activity against Trichophyton mentagrophytes C364 isolate. The following applies: read-out: MIC100.
Assay [13] has as its system Trichophyton mentagrophytes. In words: Antifungal activity against Trichophyton mentagrophytes C539 isolate. The following applies: read-out: MIC100.
Assay [14] has as its system Trichophyton mentagrophytes. In words: Antifungal activity against Trichophyton mentagrophytes C943 isolate. The following applies: read-out: MIC100.
The test system of assay [15] is Candida albicans. As to the kind of experiment: Antifungal activity against Candida albicans ATCC 10231 after 48 hrs by broth microdilution technique. Conditions: ATCC 10231, 48 h. In short, it runs like this: as §1
For assay [16], the system named is Saccharomyces cerevisiae. In words: Antifungal activity against Saccharomyces cerevisiae ATCC 9763 after 48 hrs by broth microdilution technique. The following applies: ATCC 9763, 48 h. Put shortly: as §1
The test system of assay [17] is Cryptococcus neoformans. In words: Antifungal activity against Cryptococcus neoformans ATCC 32264 after 48 hrs by broth microdilution technique. The following applies: ATCC 32264, 48 h. Put shortly: as §1
Assay [18] deals with Aspergillus fumigatus. As to the kind of experiment: Antifungal activity against Aspergillus fumigatus ATTC 26934 after 48 hrs by broth microdilution technique. In short, it runs like this: as §1

For the compound `Cc1cc(-c2ccncc2)nc2c(C(C)C)cccc12`, the MIC was greater than 250 µg/mL in assay [1]; greater than 250 µg/mL in [2]; 12.5 µg/mL (≈ 47.6 µM) in assay [3]; 12.5 µg/mL (≈ 47.6 µM) in [4] (read-out: MIC); 7.8 µg/mL (≈ 29.7 µM) in assay [4] (read-out: MIC100); 12.5 µg/mL (≈ 47.6 µM) in assay [5]. Further, the MIC in [6] stood at 15.6 µg/mL (≈ 59.5 µM); in [7], 7.8 µg/mL (≈ 29.7 µM); in [8] it was 7.8 µg/mL (≈ 29.7 µM); in assay [9] it was 7.8 µg/mL (≈ 29.7 µM); in [10], 15.6 µg/mL (≈ 59.5 µM); in [11] it was 7.8 µg/mL (≈ 29.7 µM). The MIC is 7.8 µg/mL (≈ 29.7 µM) in assay [12]; 7.8 µg/mL (≈ 29.7 µM) in assay [13]; 7.8 µg/mL (≈ 29.7 µM) in assay [14]; greater than 250 µg/mL in assay [15]; greater than 250 µg/mL in [16]; greater than 250 µg/mL in [17]. The compound further showed an MIC in assay [18] greater than 250 µg/mL.

On to `Cc1cc(-c2cccnc2)nc2ccc(Br)cc12`, for which the MIC in assay [1] is greater than 250 µg/mL; in assay [2] it was greater than 250 µg/mL; in [3] it was 12.5 µg/mL (≈ 41.8 µM); in assay [4] (read-out: MIC) it was 12.5 µg/mL (≈ 41.8 µM); in assay [5], 12.5 µg/mL (≈ 41.8 µM); in [15], greater than 250 µg/mL. Moreover, the MIC is greater than 250 µg/mL in assay [16], 250 µg/mL (≈ 836 µM) in assay [17] and greater than 250 µg/mL in assay [18].

For the compound `Cc1ccc2nc(-c3ccccc3)ccc2c1`, the MIC in [1] was greater than 250 µg/mL; in [2], greater than 250 µg/mL; in assay [3], 250 µg/mL (≈ 1140 µM); in [4] (read-out: MIC), 250 µg/mL (≈ 1140 µM); in assay [5] it was 250 µg/mL (≈ 1140 µM); in [15], greater than 250 µg/mL. Also, the values for the MIC in assay [16], in assay [17] and in assay [18] were greater than 250 µg/mL, 250 µg/mL (≈ 1140 µM) and greater than 250 µg/mL, respectively.
